pIC50: −log10 of the molar value. The source made the active and inactive calls. No cut-off for these calls is given here.
Assays:
[1] = test system: Trypanosoma brucei brucei; assay: Antitrypanosomal activity against suramin-sensitive Trypanosoma brucei brucei Squib 427 after 72 hrs by resazurin dye-based fluorimetric analysis; assay type: functional, organism-based; conditions: Squib 427, 72 h
Trypanosoma cruzi = assay: Antitrypanosomal activity against nifurtimox-sensitive Trypanosoma cruzi Tulahuen CL2 infected in human MRC5 SV2 cells assessed as reduction in parasite burden after 168 hrs by CPRG and Nonidet based spectrophotometric analysis; assay type: functional, organism-based; conditions: Tulahuen CL2, MRC-5 SV2, 168 h
Leishmania infantum = assay: Antileishmanial activity against Leishmania infantum MHOM/MA (BE)/67 amastigotes infected in primary peritoneal mouse macrophages after 120 hrs by giemsa staining-based microscopic analysis; assay type: functional, organism-based; conditions: MHOM/MA (BE)/67, 120 h
Plasmodium falciparum = assay: Antiplasmodial activity against chloroquine-resistant Plasmodium falciparum K1 infected in human erythrocytes after 72 hrs by Malstat reagent-based spectrophotometric analysis; assay type: functional, organism-based; conditions: K1, 72 h
[2] = Cytotoxicity against human MRC5 SV2 cells after 72 hrs by resazurin dye-based fluorimetric analysis; assay type: cell-based; conditions: MRC-5 SV2, 72 h
Peritoneal macrophage = assay: Cytotoxicity against mouse primary peritoneal macrophages after 72 hrs by resazurin dye-based fluorimetric analysis; assay type: cell-based
[3] = Drug metabolism in mouse liver microsomes assessed as CYP450 mediated compound […] by measuring parent compound remaining at 5 uM after 15 mins in presence of NADPH by UPLC/MS/ESI analysis; assay type: ADME; conditions: read-out: Stability
[4] = Drug metabolism in mouse liver microsomes assessed as CYP450 mediated compound […] by measuring parent compound remaining at 5 uM after 30 mins in presence of NADPH by UPLC/MS/ESI analysis; assay type: ADME; conditions: read-out: Stability
[5] = Drug metabolism in mouse liver microsomes assessed as CYP450 mediated compound […] by measuring parent compound remaining at 5 uM after 60 mins in presence of NADPH by UPLC/MS/ESI analysis; assay type: ADME; conditions: read-out: Stability
[6] = Drug metabolism in mouse liver microsomes assessed as UGT mediated compound […] by measuring parent compound remaining at 5 uM after 15 mins in presence of UDPGA by UPLC/MS/ESI analysis; assay type: ADME; conditions: 0.25 h
How it was run: (§1)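 Metabolic stability was run with mouse liver microsomal fraction (S9) and read as percent parent compound remaining over incubation time. Diclofenac served as the reference compound.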

[7] = Drug metabolism in mouse liver microsomes assessed as UGT mediated compound […] by measuring parent compound remaining at 5 uM after 30 mins in presence of UDPGA by UPLC/MS/ESI analysis; assay type: ADME; conditions: 0.5 h; how it was run: as §1
[8] = Drug metabolism in mouse liver microsomes assessed as UGT mediated compound […] by measuring parent compound remaining at 5 uM after 60 mins in presence of UDPGA by UPLC/MS/ESI analysis; assay type: ADME; conditions: 1 h; how it was run: as §1
[9] = Drug metabolism in human liver microsomes assessed as CYP450 mediated compound […] by measuring parent compound remaining at 5 uM after 15 mins in presence of NADPH by UPLC/MS/ESI analysis; assay type: ADME; conditions: read-out: Stability
[10] = Drug metabolism in human liver microsomes assessed as CYP450 mediated compound […] by measuring parent compound remaining at 5 uM after 30 mins in presence of NADPH by UPLC/MS/ESI analysis; assay type: ADME; conditions: read-out: Stability
[11] = Drug metabolism in human liver microsomes assessed as CYP450 mediated compound […] by measuring parent compound remaining at 5 uM after 60 mins in presence of NADPH by UPLC/MS/ESI analysis; assay type: ADME; conditions: read-out: Stability
[12] = Drug metabolism in human liver microsomes assessed as UGT mediated compound […] by measuring parent compound remaining at 5 uM after 15 mins in presence of UDPGA by UPLC/MS/ESI analysis; assay type: ADME; conditions: read-out: Stability
[13] = Drug metabolism in human liver microsomes assessed as UGT mediated compound […] by measuring parent compound remaining at 5 uM after 30 mins in presence of UDPGA by UPLC/MS/ESI analysis; assay type: ADME; conditions: read-out: Stability
[14] = Drug metabolism in human liver microsomes assessed as UGT mediated compound […] by measuring parent compound remaining at 5 uM after 60 mins in presence of UDPGA by UPLC/MS/ESI analysis; assay type: ADME; conditions: read-out: Stability
[15] = Drug metabolism in human plasma assessed as parent compound remaining after 15 mins by UPLC/MS/ESI analysis; assay type: ADME, cell-free; conditions: for remaining at 0.25 h: read-out: Stability
[16] = Drug metabolism in human plasma assessed as parent compound remaining after 30 mins by UPLC/MS/ESI analysis; assay type: ADME, cell-free; conditions: for remaining at 0.5 h: read-out: Stability
[17] = Drug metabolism in human plasma assessed as parent compound remaining after 60 mins by UPLC/MS/ESI analysis; assay type: ADME, cell-free; conditions: read-out: Stability
[18] = Drug metabolism in human plasma assessed as parent compound remaining after 1440 mins by UPLC/MS/ESI analysis; assay type: ADME, cell-free; conditions: for remaining at 24 h: read-out: Stability
How it was run: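 Compound incubated in human plasma for 24 h at 37 °C, and the fraction of parent compound remaining was determined.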

[19] = test system: Trypanosoma brucei brucei; assay: Antitrypanosomal activity against Trypanosoma brucei brucei Squib 427 infected in Swiss mouse assessed as mouse survival at 10 mg/kg, ip administered as single dose for 5 days and measured on day 14 post infection; assay type: functional, organism-based
How it was run: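 Acute T. b. brucei mouse infection model. Dosing was PO or IP at 10–50 mg/kg, once (SID) or twice (BID) daily for 5 days after infection, with 3 mice per group. […] Read-outs were mean survival time and survivors on day 14 post infection.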

[20] = test system: Trypanosoma brucei brucei; assay: Antitrypanosomal activity against Trypanosoma brucei brucei Squib 427 infected in Swiss mouse assessed as mean survival days at 10 mg/kg, ip administered as single dose for 5 days; assay type: functional
How it was run: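 Acute mouse infection model with T. b. brucei. Dosing ran for 5 days after infection, orally or intraperitoneally, once or twice daily. Groups were 3 mice each, with vehicle-treated infected controls. The read-out was mean survival time in days, plus the number of survivors on day 14 post-infection.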

[21] = test system: Trypanosoma brucei brucei; assay: Antitrypanosomal activity against Trypanosoma brucei brucei Squib 427 assessed as reduction in parasite growth at 7 to 14 times IC50 after 18 to 48 hrs resazurin dye-based fluorimetric analysis; assay type: functional, organism-based
How it was run: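 In vitro time course of T. b. brucei growth in the presence of compound, with parasite growth expressed as % of control.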

SMILES	pIC50 [1]	pIC50 (Leishmania infantum)	pIC50 (Plasmodium falciparum)	pIC50 (Trypanosoma cruzi)	pIC50 [2]	pIC50 (Peritoneal macrophage)	further results
Cc1cc(C)c(Oc2nc(N)nc(Nc3c(F)cccc3F)n2)c(C)c1	< 4.19	4.49	< 4.19	< 4.19	< 4.19	4.49	–
Cc1ccc(Oc2nc(N)nc(Nc3ccc(F)cc3)n2)c(Cl)c1	6.30	4.56	4.29	5.11	< 4.19	4.49	remaining at 0.25 h, 5 µM [3]: 25%; remaining at 0.5 h, 5 µM [4]: 6%; remaining at 1 h, 5 µM [5]: 1.4%; Stability [6]: 108%; Stability [7]: 109%; Stability [8]: 113%; remaining at 0.25 h, 5 µM [9]: 90%; remaining at 0.5 h, 5 µM [10]: 87%; remaining at 1 h, 5 µM [11]: 67%; remaining at 0.25 h, 5 µM [12]: 88%; remaining at 0.5 h, 5 µM [13]: 88%; remaining at 1 h, 5 µM [14]: 79%; Stability ([15]; 0.25 h): 121%; Stability ([16]; 0.5 h): 124%; remaining at 1 h [17]: 117%; remaining at 24 h [18]: 100%
Cc1ccc(C(=O)Nc2ccc(S(=O)(=O)O)c3cc(S(=O)(=O)O)cc(S(=O)(=O)O)c23)cc1NC(=O)c1cccc(NC(=O)Nc2cccc(C(=O)Nc3cc(C(=O)Nc4ccc(S(=O)(=O)O)c5cc(S(=O)(=O)O)cc(S(=O)(=O)O)c45)ccc3C)c2)c1 [SURAMIN]	–	–	–	–	–	–	Activity [19]: Active; MST [20]: > 7 days; Activity [21]: Active
N#Cc1ccc(Nc2nc(N)nc(Nc3ccc(F)cc3)n2)cc1	4.40	4.49	4.58	5.05	< 4.19	4.49	–
Cc1ccc(Oc2nc(N)nc(Nc3ccccc3)n2)cc1	5.96	4.49	< 4.19	< 4.19	< 4.19	4.49	–
Cc1ccc(Nc2nc(N)nc(Nc3c(Br)cc(C)cc3Br)n2)cc1	5.04	4.49	< 4.19	< 4.19	5.09	4.49	–
Nc1nc(Nc2ccc(F)cc2)nc(Nc2ccc(F)cc2)n1	5.55	< 4.19	< 4.19	< 4.19	< 4.19	< 4.19	–
Cc1ccc(Oc2nc(N)nc(Nc3ccc(C#N)cc3)n2)cc1	–	< 4.19	< 4.19	5.10	< 4.19	< 4.19	–
Cc1ccc(Nc2nc(N)nc(Nc3ccc(C#N)cc3)n2)cc1	< 4.19	< 4.19	< 4.19	< 4.19	< 4.19	< 4.19	–
Cc1ccc(Oc2nc(N)nc(Nc3ccc(F)cc3)n2)cc1	6.40	4.49	< 4.19	< 4.19	< 4.19	4.49	remaining at 0.25 h, 5 µM [3]: 57%; remaining at 0.5 h, 5 µM [4]: 28%; remaining at 1 h, 5 µM [5]: 10.5%; Stability [6]: 91%; Stability [7]: 104%; Stability [8]: 110%; remaining at 0.25 h, 5 µM [9]: 107%; remaining at 0.5 h, 5 µM [10]: 99%; remaining at 1 h, 5 µM [11]: 113%; remaining at 0.25 h, 5 µM [12]: 96%; remaining at 0.5 h, 5 µM [13]: 105%; remaining at 1 h, 5 µM [14]: 94%; remaining at 0.25 h [15]: 104%; remaining at 0.5 h [16]: 94%; remaining at 1 h [17]: 101%; remaining at 24 h [18]: 95%
CC/C(=C(\c1ccccc1)c1ccc(OCCN(C)C)cc1)c1ccccc1 [TAMOXIFEN]	–	–	–	–	4.99	–	–
O=C(O)Cc1ccccc1Nc1c(Cl)cccc1Cl [DICLOFENAC]	–	–	–	–	–	–	Stability [6]: 38%; Stability [7]: 28%; Stability [8]: 30%
Cc1ccc(Nc2nc(N)nc(Nc3ccc(C#N)cc3)n2)c(Cl)c1	5.11	4.29	4.53	< 4.19	< 4.19	< 4.19	–
CC1CS(=O)(=O)CCN1/N=C/c1ccc([N+](=O)[O-])o1 (configuration not stated) [NIFURTIMOX]	–	–	–	6.05	–	–	–
Cc1cc(C)c(Oc2nc(N)nc(Nc3ccc(F)cc3)n2)c(C)c1	6.52	< 4.19	< 4.19	< 4.19	< 4.19	< 4.19	remaining at 0.25 h, 5 µM [3]: 22%; remaining at 0.5 h, 5 µM [4]: 4%; remaining at 1 h, 5 µM [5]: 0.3%; Stability [6]: 94%; Stability [7]: 102%; Stability [8]: 112%; remaining at 0.25 h, 5 µM [9]: 53%; remaining at 0.5 h, 5 µM [10]: 33%; remaining at 1 h, 5 µM [11]: 13%; remaining at 0.25 h, 5 µM [12]: 95%; remaining at 0.5 h, 5 µM [13]: 118%; remaining at 1 h, 5 µM [14]: 91%; remaining at 0.25 h [15]: 100%; remaining at 0.5 h [16]: 104%; remaining at 1 h [17]: 115%; Stability ([18]; 24 h): 151%
Cc1cc(Br)c(Nc2nc(N)nc(Nc3ccc(F)cc3)n2)c(Br)c1	5.15	< 4.19	< 4.19	< 4.19	5.17	< 4.19	–

Continued by rising pIC50 (Leishmania infantum), values first:

pIC50 [1]	pIC50 (Leishmania infantum)	pIC50 (Plasmodium falciparum)	SMILES	pIC50 (Trypanosoma cruzi)	pIC50 [2]	pIC50 (Peritoneal macrophage)	further results
4.49	4.62	4.50	Cc1cc(C)c(Oc2ncnc(Nc3ccccc3)n2)c(C)c1	5.09	4.75	4.49	–
4.96	4.62	4.69	CNc1nc(Nc2ccc(F)cc2)nc(Oc2c(C)cc(C)cc2C)n1	5.11	< 4.19	4.49	–
4.51	4.97	4.53	Cc1cc(C)c(Oc2ncnc(Nc3ccc(F)cc3)n2)c(C)c1	5.10	5.10	< 4.19	–
5.10	5.02	5.08	Cc1cc(F)cc(C)c1Nc1nc(N)nc(Nc2ccc(C#N)cc2)n1	5.10	4.63	4.49	–
< 4.19	5.09	< 4.19	Nc1nc(Nc2ccc(F)cc2)nc(Sc2ccc(F)cc2)n1	5.16	< 4.19	5.10	–
5.37	5.09	< 4.19	Cc1cc(C)c(Oc2nc(N)nc(Oc3ccc(F)cc3)n2)c(C)c1	< 4.19	< 4.19	5.10	–
5.16	5.09	5.06	Cc1cc(C)c(Oc2nc(N)nc(Nc3ccc(C(F)(F)F)cc3)n2)c(C)c1	5.62	5.19	5.10	–
5.89	5.09	4.76	Cc1cc(C)c(Oc2nc(N)nc(Nc3cc(F)cc(F)c3)n2)c(C)c1	5.64	5.36	5.10	–
5.82	5.09	4.58	Cc1cc(C)c(Oc2nc(N)nc(Nc3ccc(Cl)cc3)n2)c(C)c1	5.51	5.19	5.10	–
5.09	5.09	5.27	Cc1cc(C)c(Oc2nc(Nc3ccc(F)cc3)nc(N3CCCCC3)n2)c(C)c1	5.62	< 4.19	4.49	–

Source: ChEMBL document CHEMBL4229376, “Optimization of the pharmacokinetic properties of potent anti-trypanosomal triazine derivatives” (Eur J Med Chem, 2018)
